Laboratory results from PubChem BioAssay AID488897 (Broad Institute, 2010).
Results filed as inconclusive are left out. Activity calls are given as the source filed them.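 The calls were made as follows: active = fitted half-maximal concentration for caspase signal rise at or below the highest valid tested dose; inconclusive = flat fit at 30 to 70% of control, or poor fit; inactive = the rest.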

Tested on: MEF A1-2A-tBid cells, caspase 3/7 luminescence, 3 h
Assay: apoptosis induction, A1-2A-tBid fibroblasts – cell-based, tBid as inducer, caspase 3/7 luminescence, dry powder, A1 inhibitor project, dose response (AID 488897)
Settings: not given
Summary of the method: (§1)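 Material: tBid-primed A1-2A-tBid mouse embryonic fibroblasts / Input: 2500 cells/well / Signal: luminescence, Caspase-Glo 3/7 DEVD-luciferin reagent diluted 1:1 in 50 mM HEPES / Read-out: caspase activation from luminescence increase / Buffer or medium: TSA added at seeding / Doses: pinned compound in dose-response series / Times: 3 h compound at 37 °C, 1 h reagent at RT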

Compound | AC50
CC(C)(C)n1nc(-c2ccc(Cl)cc2)c2c(N)ncnc21 | > 150 µM (inactive)
CCc1nnc(NC(=O)c2nc(S(=O)(=O)Cc3ccccc3)ncc2Cl)s1 | > 68 µM (inactive)
COc1ccc(N(C(=O)CCl)C(C(=O)NCCc2ccccc2)c2cccs2)cc1Cl (stereo not drawn) | > 150 µM (inactive)
Cc1ccc(CS(=O)(=O)c2ncc(Cl)c(C(=O)Nc3nnc(C(C)C)s3)n2)cc1 | > 46 µM (inactive)
Cc1cccc(CS(=O)(=O)c2ncc(Cl)c(C(=O)Nc3nnc(C(C)C)s3)n2)c1 | > 46 µM (inactive)
COc1cccc(C(=O)C(C#N)=C(SC)SC)c1 | 2.71 µM
Cc1cc(C(=O)CCl)c(C)n1CCc1ccc(Cl)cc1 | 8.01 µM
C/C1=C/C(=O)O[C@@H]2C[C@@H](CC[C@H](C)/C=C\CC1)O[C@@](O)(C1CSC(=O)N1)C2 (stereo partly drawn) | 0.695 µM
O=C(CCl)N=c1sccn1Cc1ccccc1Cl | 1.93 µM
Cn1c(=NC(=O)CCl)sc2ccccc21 | 3.22 µM
Nc1nc(F)nc2c1ncn2[C@@H]1O[C@H](CO)[C@@H](O)[C@H]1O | 2.35 µM
Cc1c(CCOC(=O)c2ccc(N3CCOCC3)c([N+](=O)[O-])c2)sc[n+]1CC#N | 16.7 µM
Cc1cccc(NC(=O)/C(C#N)=C/c2cn(CC(=O)NCc3ccco3)c3ccccc23)c1 | 7.59 µM
CCc1cc2c(=O)c(-c3cnn(-c4ccccc4)c3)c(C)oc2cc1OCC(=O)Nc1cccc(C)c1 | > 100 µM (inactive)
C=C1[C@@H](C)[C@H]2[C@H](Cc3ccccc3)NC(=O)[C@]23OC(=O)/C=C\[C@H](O)CCC[C@@H](C)C/C=C/[C@H]3[C@@H]1O | 12.7 µM
Cc1ccc(Sc2c([N+](=O)[O-])c(=O)n(C)c3ccccc23)cc1 | 18.1 µM
CC(=O)OC(C)(C)/C=C/C(=O)[C@](C)(O)C1[C@H](O)C[C@@]2(C)C3CC=C4C(C[C@H](O)C(=O)C4(C)C)[C@]3(C)C(=O)C[C@]12C (stereo partly drawn) | > 150 µM (inactive)
Cc1c(C=O)c(C=O)c(C)n1Cc1ccccc1 | 6.11 µM
CCOC(=O)CSC1=N/C(=C/c2ccc(-n3cncn3)cc2)C(=O)N1C(C)=O | 9.07 µM
CC(=O)N[C@H]1[C@H](O[C@H]2CC[C@@]3(C)C(CC[C@]4(C)C3CC=C3[C@@H]5CC(C)(C)CC[C@]5(C(=O)OC5OCC(O)C(O)C5O)C(O)C[C@]34C)C2(C)C)O[C@H](COC2OCC(O)C(OC3OCC(O)C(O)C3O)C2O)[C@@H](O[C@@H]2O[C@@H](C)[C@H](O)[C@@H](O)[C@H]2O[C@@H]2O[C@@H](C)[C@H](O)[C@@H](O)[C@H]2O)[C@@H]1O (stereo partly drawn) | 12.2 µM
O=C(Oc1cccc(/C=N/Nc2nc(Nc3ccccc3)nc(N3CCOCC3)n2)c1)c1ccco1 | 17.6 µM

Tested on: not listed separately
Assay: as above
Settings: MEF A1-2A-tBid cells, caspase 3/7 luminescence, 3 h; at 150 µM (top of the series)
Summary of the method: as §1

Compound | caspase activation
COc1cc(/C=C(/C#N)c2nc3ccccc3[nH]2)ccc1OCC(=O)Nc1ccccc1C(C)C | 1.39% (inactive)
C=C1[C@@H](C)[C@H]2[C@H](Cc3ccccc3)NC(=O)[C@]23[C@H](OC(C)=O)/C=C/[C@](C)(O)C(=O)[C@@H](C)C/C=C/[C@H]3[C@@H]1O | 0.731% (inactive)
